# According to ChEMBL document CHEMBL4020790, “Quinazolinone derivatives as inhibitors of homologous recombinase RAD51” (Bioorg Med Chem Lett, 2017):
# The source made the active and inactive calls. The rule behind the calls is not given here.
# What was measured:
# [1] = molecular target: T1, DNA repair protein RAD51 homolog 1 (Homo sapiens) (UniProt Q06609); test: Inhibition of RAD51 in human MDA-MB-231 cells assessed as reduction in DNA damage-induced RAD51 foci formation at 10 uM incubated for 16 hrs followed by 6-Gy gamma-irradiation measured after 6 hrs by immunofluoresent assay; format: cell-based
# T1 sequence (whole entry): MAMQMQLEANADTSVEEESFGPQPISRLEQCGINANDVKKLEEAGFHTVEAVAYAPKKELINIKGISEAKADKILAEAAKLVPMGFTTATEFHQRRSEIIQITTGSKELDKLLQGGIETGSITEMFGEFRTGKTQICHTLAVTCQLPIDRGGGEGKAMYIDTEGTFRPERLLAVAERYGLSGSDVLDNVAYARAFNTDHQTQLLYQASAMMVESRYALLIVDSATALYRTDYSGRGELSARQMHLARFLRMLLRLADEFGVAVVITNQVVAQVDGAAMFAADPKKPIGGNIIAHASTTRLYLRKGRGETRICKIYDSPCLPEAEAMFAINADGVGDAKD
# How it was run: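 MDA-MB-231 cells given 10 μM compound, then 6 Gy irradiation; RAD51 foci scored by immunofluorescence, with the read-out taken as the ratio of RAD51-positive to γH2AX-positive cells.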
# MDA-MB-231 [2] = test: Cytotoxicity against human MDA-MB-231 cells assessed as decrease in cell viability at 10 uM in presence of 6-Gy gamma-irradiation measured up to 120 hrs by CellTiter96 AQueous one solution cell proliferation assay; format: functional, cell-based
# How it was run: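 MDA-MB-231 cells given 10 μM compound with or without 6 Gy irradiation; proliferation followed over a 120 h time course and expressed as mean % proliferation from 3 independent experiments; area under the curve calculated from the proliferation data.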
# MDA-MB-231 [3] = test: Cytotoxicity against human MDA-MB-231 cells assessed as decrease in cell viability at 10 uM measured up to 120 hrs by CellTiter96 AQueous one solution cell proliferation assay; format: functional, cell-based
# How it was run: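 MDA-MB-231 cells exposed to 10 μM compound with or without 6 Gy irradiation; proliferation followed over a 120 h time course and expressed as mean % proliferation from 3 independent experiments; area under the curve derived from the proliferation data.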
# [4] = molecular target: T1, DNA repair protein RAD51 homolog 1 (Homo sapiens); test: Binding affinity to recombinant human RAD51 at 100 uM by SPR method
# MCF-10A = test: Cytotoxicity against human MCF10A cells assessed as decrease in cell viability after 120 hrs by MTS assay; format: cell-based
# SUM-159-PT = test: Cytotoxicity against human SUM159PT cells assessed as decrease in cell viability after 120 hrs by MTS assay; format: functional, cell-based
# MDA-MB-468 = test: Cytotoxicity against human MDA-MB-468 cells assessed as decrease in cell viability after 120 hrs by MTS assay; format: functional, cell-based; conditions: MDA-MB-468, 120 h
# BT-549 = test: Cytotoxicity against human BT549 cells assessed as decrease in cell viability after 120 hrs by MTS assay; format: functional, cell-based; conditions: BT-549, 120 h
# Hs-578T = test: Cytotoxicity against human Hs578T cells assessed as decrease in cell viability after 120 hrs by MTS assay; format: functional, cell-based
# MDA-MB-231 [5] = test: Cytotoxicity against human MDA-MB-231 cells assessed as decrease in cell viability after 120 hrs by MTS assay; format: functional, cell-based; conditions: MDA-MB-231, 120 h
# MDA-MB-436 = test: Cytotoxicity against human MDA-MB-436 cells assessed as decrease in cell viability after 120 hrs by MTS assay; format: functional, cell-based; conditions: MDA-MB-436, 120 h
# HCC1937 = test: Cytotoxicity against human HCC1937 cells assessed as decrease in cell viability after 120 hrs by MTS assay; format: functional, cell-based; conditions: HCC1937, 120 h
SMILES,inhibition [1],Activity (MDA-MB-231 [2]),Activity (MDA-MB-231 [3]),Activity [4],IC50 (MCF-10A),IC50 (SUM-159-PT),IC50 (MDA-MB-468),IC50 (BT-549),IC50 (Hs-578T),IC50 (MDA-MB-231 [5]),IC50 (MDA-MB-436),IC50 (HCC1937)
O=c1c2ccccc2nc(/C=C/c2cccnc2)n1CC1CCCCC1,Active,,,,,,,,,,,
O=c1c2ccccc2nc(/C=C/c2cccnc2)n1Cc1ccc(Cl)cc1,Active,Active,inactive,Active,48.3 µM,5.5 µM,5.7 µM,6.4 µM,4.2 µM,6.7 µM,4.1 µM,13.7 µM
O=c1c2ccccc2nc(/C=C/c2cccnc2)n1Cc1ccccc1,,Active,,,47.7 µM,84.1 µM,10.2 µM,35.4 µM,9.6 µM,11.1 µM,5.7 µM,89.1 µM
